Data as given in ChEMBL document CHEMBL1121384, “Synthesis and psychoanaleptic properties of new compounds structurally related to diphenhydramine” (J Med Chem, 1980).
Where a name gives a salt, the structure may show the parent alone.

Assays:
[1] = Group toxicity is the ratio of the LD50 values of isolated mice to that of grouped mice; type: organism-based; settings: mouse, in vivo; read-out: Group toxicity
Method in brief: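 Male Swiss mice (18-20 g) were dosed orally in 0.5% carboxymethylcellulose. Groups of 10 were then either crowded in small boxes (8.5 × 18 × 8.5 cm, four air holes) or kept isolated under usual housing, and mortality was read at 6 h. Ratio = LD50 isolated / LD50 grouped, from six doses spaced by ratio 2, computed by Kärber's method.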

Cavia porcellus [2] = species on record: Cavia porcellus; assay: In vitro anticholinergic activity was determined by acetylcholine induced contraction of guinea pig ileum; type: functional; settings: read-out: pA2 (converted)
Method in brief: (§1)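 Terminal ileum strips from guinea pigs (250-300 g) killed by a blow to the neck were hung in Tyrode solution at 32 °C, gassed with 95% O2/5% CO2.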

Mus musculus [3] = assay: Toxicity administered perorally was measured in mice; type: organism-based; settings: in vivo, po
Method in brief: (§2)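 Male Swiss mice (18-20 g) were given compound orally in 0.5% carboxymethylcellulose, in groups of four at 200, 400, 800 and 1600 mg/kg. LD50 was taken from mortality; vehicle controls were included.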

Rattus norvegicus [4] = species on record: Rattus norvegicus; assay: Anorexic activity was measured as the dose required to lower by 50% the consumption of control group in rat; No activity at this dose; type: functional
Method in brief: (§3)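 Male Wistar rats (100-120 g) given chocolate milk to drink for 6 h once a week over 6 weeks. In the last 4 weeks, compounds in 0.5% aqueous carboxymethylcellulose were given orally before each session in a Latin square design. ED50 is the dose cutting consumption by 50% vs vehicle controls, fitted by least squares from three groups (24 rats) on doses spaced by ratio 2.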

Mus musculus [5] = assay: Increase of exploratory behavior of mice by administering compound perorally; type: functional
Method in brief: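 Male Swiss mice (18-20 g) were dosed orally in 0.5% carboxymethylcellulose and placed singly in photobeam boxes with two crossed beams. Beam breaks were counted over the first 5 min. ED50 is the dose raising counts by 50% over vehicle controls, fitted by least squares from four groups of 10 mice on doses spaced by ratio 2.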

Mus musculus [6] = assay: Narcosis antagonism was measured as the dose required to lower by 50% the duration of narcosis in mice after peroral administration; type: functional; settings: po
Cavia porcellus [7] = species on record: Cavia porcellus; assay: In vitro antihistaminic activity was determined by histamine induced contraction of guinea pig ileum; type: functional; settings: for Kb: Cavia porcellus, Ileum, read-out: pA2 (converted); method in brief: as §1
Canis familiaris [8] = assay: Sympathomimetic action was evaluated from the increase of the femoral arterial blood pressure and of the cardiac uM/kg changes were < 10%; type: functional, Canis lupus familiaris
Method in brief: (§4)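 Mongrel dogs of both sexes were given compound intravenously in 0.5% carboxymethylcellulose. Hypertension and tachycardia were recorded. Values are doses in μmol/kg.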

[9] = Ratio of LD50/ED50; type: ADME
Mus musculus [10] = assay: Toxicity was measured as Lethal Dose 50 by administering to mice perorally; type: organism-based; settings: in vivo, po; method in brief: as §2
Canis familiaris [11] = assay: Sympathomimetic action was evaluated from the increase of the femoral arterial blood pressure and of the cardiac uM/kg changes were <10%; type: functional, Canis lupus familiaris; method in brief: as §4
Canis familiaris [12] = assay: Sympathomimetic action was evaluated from the increase of the cardiac rhythm after intravenous injection in dog; type: functional, Canis lupus familiaris; method in brief: as §4
Canis familiaris [13] = assay: Sympathomimetic action was evaluated from the increase of the femoral arterial blood pressure after intravenous injection in dog; type: functional, Canis lupus familiaris; method in brief: as §4
Rattus norvegicus [14] = species on record: Rattus norvegicus; assay: Anorexic activity was measured as the dose required to lower by 50% the consumption of control group in rat; type: functional; method in brief: as §3

SMILES | LD50 (Mus musculus [3]) [mmol/kg] | ED50 (Mus musculus [5]) [mmol/kg] | selectivity ratio [9] | other results
O=C(O)/C=C\C(=O)O.O=C(O)/C=C\C(=O)O.O=C(O)CCN1CCN(CCOC(c2ccccc2)c2ccc(F)cc2)CC1 (configuration not stated) | 1.3 | 0.04 | 37 | selectivity ratio [1]: 1.7; Kb (Cavia porcellus [2]): 7.24 µM; ED50 (Rattus norvegicus [4]): > 60 µmol/kg; ED50 (Mus musculus [6]): > 650 µmol/kg; Kb (Cavia porcellus [7]): 0.224 µM; Activity (Canis familiaris [8]): 0
O=C(O)/C=C\C(=O)O.O=C(O)/C=C\C(=O)O.O=C(O)CCCN1CCN(CCOC(c2ccccc2)c2ccc(F)cc2)CC1 (configuration not stated) | 1.9 | 0.06 | 34 | –
O=C(O)/C=C\C(=O)O.O=C(O)/C=C\C(=O)O.O=C(O)CN1CCN(CCOC(c2ccccc2)c2ccc(F)cc2)CC1 (configuration not stated) | 2.8 | 0.1 | 28 | –
O=C([O-])CN1CCN(CCOC(c2ccccc2)c2ccccc2)CC1.[Na+] | 4.3 | 0.5 | – | –
COc1cc(C(OCCN2CCN(CCC(=O)O)CC2)c2ccccc2)cc(OC)c1OC.O=C(O)/C=C\C(=O)O.O=C(O)/C=C\C(=O)O (configuration not stated) | 2.3 | 0.5 | – | –
O=C(O)/C=C\C(=O)O.O=C(O)/C=C\C(=O)O.O=C(O)CCN1CCN(CCOC(c2ccccc2)c2ccc(Cl)cc2)CC1 (configuration not stated) | 1.6 | 0.05 | 32 | –
CCOC(=O)CCN1CCN(CCOC(c2ccccc2)c2ccccc2Cl)CC1.Cl (configuration not stated) | 3.2 | 0.5 | – | pA2 (Cavia porcellus [7]): 7.25
COc1ccccc1C(OCCN1CCN(CCC(=O)O)CC1)c1ccccc1.O=C(O)/C=C\C(=O)O.O=C(O)/C=C\C(=O)O (configuration not stated) | 2.2 | 0.5 | – | –
COc1ccc(CN(CCN(C)C)c2ccccn2)cc1 [PYRILAMINE MALEATE] | – | – | – | Kb (Cavia porcellus [2]): 3.98 µM; Kb (Cavia porcellus [7]): 0.000417 µM
O=C(CN1CCN(CCOC(c2ccccc2)c2ccccc2)CC1)N1CCN(Cc2ccc3c(c2)OCO3)CC1.O=C(O)/C=C\C(=O)O.O=C(O)/C=C\C(=O)O | 0.7 | – | 23 | –
O=C(O)/C=C\C(=O)O.O=C(O)/C=C\C(=O)O.O=C(O)CCCCN1CCN(CCOC(c2ccccc2)c2ccc(F)cc2)CC1 (configuration not stated) | 2.2 | 0.05 | 40 | –
CCOC(=O)CCN1CCN(CCOC(c2ccccc2)c2ccc([N+](=O)[O-])cc2)CC1.Cl (configuration not stated) | – | 0.5 | – | LD50 (Mus musculus [10]): 3 M/kg
Cc1ccc(C(OCCN2CCN(CCC(=O)O)CC2)c2ccccc2)cc1.O=C(O)/C=C\C(=O)O.O=C(O)/C=C\C(=O)O (configuration not stated) | 2.3 | 0.16 | 14 | –
CCOC(=O)CCN1CCN(CCOC(c2ccc(F)cc2)c2ccc(F)cc2)CC1.Cl | 1.2 | 0.06 | 20 | selectivity ratio [1]: 0.4; Kb (Cavia porcellus [2]): 0.309 µM; ED50 (Mus musculus [6]): ~200 µmol/kg; Kb (Cavia porcellus [7]): 0.00724 µM; Activity (Canis familiaris [8]): 0
O=C([O-])CCN1CCN(CCOC(c2ccccc2)c2ccccc2)CC1.[Na+] | 3.6 | 0.21 | 17 | selectivity ratio [1]: 0.6; Kb (Cavia porcellus [2]): 115 µM; Activity (Canis familiaris [11]): 0; ED50 (Mus musculus [6]): > 500 µmol/kg; Kb (Cavia porcellus [7]): 0.759 µM
O=C(O)/C=C\C(=O)O.O=C(O)/C=C\C(=O)O.O=C(O)CCN1CCN(CCOC2c3ccccc3-c3ccccc32)CC1 | 2.3 | 0.23 | 10 | –
Cl.N#CCCN1CCN(CCOC(c2ccccc2)c2ccccc2)CC1 | 0.7 | 0.1 | 7 | –
O=C(O)/C=C\C(=O)O.O=C(O)/C=C\C(=O)O.O=C(O)CCN1CCN(CCOC(c2ccccc2)c2cccc(C(F)(F)F)c2)CC1 (configuration not stated) | 1.8 | 0.3 | 6 | –
CCCC(OCCN1CCN(CCC(=O)O)CC1)c1ccccc1.O=C(O)/C=C\C(=O)O.O=C(O)/C=C\C(=O)O (configuration not stated) | > 2.8 | 0.1 | > 28 | Kb (Cavia porcellus [2]): 1.95 µM; Kb (Cavia porcellus [7]): 3.55 µM
O=C(O)CCN1CCN(CCOCc2ccccc2)CC1 | > 5.5 | 0.5 | – | –
O=C(O)/C=C\C(=O)O.O=C(O)/C=C\C(=O)O.O=C(O)CCN1CCN(CCOC(c2ccc(F)cc2)c2ccc(F)cc2)CC1 | 1.1 | 0.05 | 23 | –
Cl.NC(=O)CCN1CCN(CCOC(c2ccccc2)c2ccccc2)CC1 | 2.1 | 0.17 | 12 | –
Cl.O=C(O)CCCN1CCN(CCOC(c2ccccc2)c2ccccc2)CC1 | 3.4 | 0.17 | – | –
CC(N)Cc1ccccc1.O=S(=O)(O)O (racemic) [AMPHETAMINE SULFATE] | – | – | – | selectivity ratio [1]: 5.3; Increase (Canis familiaris [12]): 30%; Kb (Cavia porcellus [2]): > 1000 µM; ED50 (Mus musculus [6]): 20 µmol/kg; Kb (Cavia porcellus [7]): 13.5 µM; Increase (Canis familiaris [13]): 50%; ED50 (Rattus norvegicus [14]): 13 µmol/kg
CCOC(=O)CCN1CCN(CCCOC(c2ccccc2)c2ccccc2)CC1.Cl | 1.8 | 0.1 | 18 | –
O=C(CN1CCN(CCOC(c2ccccc2)c2ccccc2)CC1)N1CCOCC1.O=C(O)/C=C\C(=O)O.O=C(O)/C=C\C(=O)O.O=C(O)/C=C\C(=O)O | 1.2 | 0.15 | 8 | –
